In general, pKa refers to the pH at which an ionisable group is half protonated. As usually defined, the Kp is the ratio of the level in a tissue or fluid to that in plasma or blood. One may read the bioavailability as the share of a dose that reaches the circulation, judged against a reference dose that is usually intravenous. What is called AUC(0-t) is the area under the concentration-time curve up to a stated or last time point. Lower therefore signals less exposure.

From ChEMBL document CHEMBL4043263, “Identification of selective 8-(piperidin-4-yloxy)quinoline sulfone and sulfonamide histamine H1 receptor antagonists for use in allergic rhinitis” (Bioorg Med Chem Lett, 2017) come the findings set out here.

Some results are limits rather than exact numbers.

The nature of series [1]: Dissociation constant, pKa of the compound. Format: physicochemical.
A short description of series [2]: Drug level in CD Sprague-Dawley rat brain at 1 mg/kg, iv administered via bolus dose measured after 5 mins by LC-MS/MS analysis. Format: ADME, organism-based. The settings on record: read-out: Drug uptake. In outline: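 Rats given a 1 mg/kg intravenous bolus; brain and blood sampled 5 min later. Reported as mean brain concentration (ng/g tissue) and brain:blood ratio.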

Series [3] is described as follows: Ratio of drug level in brain to blood in CD Sprague-Dawley rat at 1 mg/kg, iv administered via bolus dose after 5 mins by LC-MS/MS analysis. The settings on record: brain and blood. The format is ADME, organism-based. In short, it runs like this:
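Rats received a single intravenous bolus at 1 mg/kg. Brain and blood samples were taken 5 min after dosing. Brain concentration was expressed as ng/g tissue, and the brain:blood concentration ratio was calculated.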

Series [4] can be described thus: Blood clearance in CD Sprague-Dawley rat at 1 mg/kg, iv or 3 mg/kg, po by LC-MS/MS analysis. Format: ADME, organism-based. In outline:
(§1)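 CD rats dosed intravenously at 1 mg/kg (n=4) or orally at 3 mg/kg (n=3) as a solution in H2O–PEG200–DMSO (50:45:5). Blood clearance reported as mean and as % of liver blood flow; half-life taken from intravenous data.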

Series [5] is described as follows: Volume of distribution at steady state in CD Sprague-Dawley rat at 1 mg/kg, iv or 3 mg/kg, po by LC-MS/MS analysis. Format: ADME, organism-based. Conditions: in vivo, read-out: Vdss; call rule not given here. In short, it runs like this: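 CD rats (n=4) received a 1 mg/kg intravenous dose of the dihydrochloride salt as a solution in H2O–PEG200–DMSO (50:45:5). Steady-state volume of distribution was taken from the intravenous blood profile and reported as the mean.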

Series [6] in a line: Elimination half life in CD Sprague-Dawley rat at 1 mg/kg, iv by LC-MS/MS analysis. The format is ADME, organism-based. Conditions: in vivo, read-out: beta t1/2 (converted). In short, it runs like this:
as §1

A short description of series [7]: Oral bioavailability in CD Sprague-Dawley rat at 10 mg/kg by LC-MS/MS analysis. The format is ADME, organism-based. The settings on record: in vivo. In short, it runs like this:
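Three rats dosed orally at 10 mg/kg in 0.5% hydroxypropylmethyl cellulose. Bioavailability is a lower-bound estimate because the terminal phase was poorly defined.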

Series [8] is described as follows: Bioavailability in CD Sprague-Dawley rat at 2 mg/kg, sc by LC-MS/MS analysis. The format is ADME, organism-based. Conditions: in vivo. In short, it runs like this: (§2)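 Single rat dosed subcutaneously at 2 mg/kg in DMSO–PEG 200–water (5:45:50). Bioavailability estimated against intravenous data.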
The subject of another series is Rattus norvegicus. Briefly: Blood clearance in CD Sprague-Dawley rat at 1 mg/kg, iv or 3 mg/kg, po by LC-MS/MS analysis relative to liver blood flow. Format: ADME, organism-based. Conditions: in vivo. In short, it runs like this: as §1
A short description of series [9]: Blood clearance in Beagle dog at 0.5 mg/kg, iv administered via bolus dose or 1 mg/kg, po administered via gavage by LC-MS/MS analysis. Format: ADME, organism-based, Canis lupus familiaris.
The subject of the next series is Canis familiaris. Description: Blood clearance in Beagle dog at 0.5 mg/kg, iv administered via bolus dose or 1 mg/kg, po administered via gavage by LC-MS/MS analysis relative to liver blood flow. Format: ADME, organism-based, Canis lupus familiaris. The settings on record: in vivo.
Series [10] is described as follows: Volume of distribution at steady state in Beagle dog at 0.5 mg/kg, iv administered via bolus dose or 1 mg/kg, po administered via gavage by LC-MS/MS analysis. The format is ADME, organism-based, Canis lupus familiaris. Conditions: in vivo, read-out: Vdss.
A short description of series [11]: Elimination half life in Beagle dog at 0.5 mg/kg, iv administered via bolus dose or 1 mg/kg, po administered via gavage by LC-MS/MS analysis. Conditions: in vivo, read-out: beta t1/2 (converted). The format is ADME, organism-based, Canis lupus familiaris.
Series [12] in a line: Oral bioavailability in Beagle dog at 1 to 2 mg/kg administered via gavage by LC-MS/MS analysis. The format is ADME, organism-based, Canis lupus familiaris. The settings on record: in vivo. In outline: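 Beagle dogs given oral doses of 1 mg/kg (n=2) or 2 mg/kg (n=2) in H2O–PEG200–DMSO (50:45:5). Bioavailability is the mean of the four animals, referenced to a 1 mg/kg intravenous dose.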

The nature of series [13]: Drug excretion in Beagle dog urine at 1 mg/kg, po administered via gavage by LC-MS/MS analysis. The format is ADME, organism-based, Canis lupus familiaris. Conditions: read-out: Drug excretion. In short, it runs like this: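 Parent compound measured in urine of dogs after intravenous (1 mg/kg) or oral dosing; expressed as % of dose.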
Series [14] relates to Liver. Briefly: Drug metabolism in rat liver microsomes. Format: ADME, microsome. In short, it runs like this: (§3)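 Intrinsic clearance measured in vitro with liver microsomes from mouse, rat, dog and human; expressed as mL/min/g tissue.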
(In general: Liver microsomes are vesicles of endoplasmic reticulum, rich in cytochrome P450 enzymes.)

The test system of series [15] is Liver. Description: Drug metabolism in human liver microsomes. The format is ADME, microsome. In short, it runs like this: as §3
Series [16] relates to Liver. Briefly: Drug metabolism in dog liver microsomes. Format: ADME, Canis lupus familiaris, microsome. In outline: as §3
In series [17] the test system is Liver. Briefly: Drug metabolism in mouse liver microsomes. Format: ADME, microsome. In outline: as §3
Series [18] is described as follows: Drug absorption in CD Sprague-Dawley rat hepatic portal vein at 3 mg/kg, po. Format: ADME, organism-based. The settings on record: read-out: Drug absorption. In outline: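 Rats given 3 mg/kg orally; the fraction of dose absorbed into the hepatic portal vein was calculated.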
Series [19] is described as follows: Drug metabolism in human hepatocytes assessed as M11 formation by mass spectrometric analysis. The format is ADME, cell-based, Hepatocyte.
Series [20] in a line: Drug metabolism in human hepatocytes assessed as M15 formation by mass spectrometric analysis. The format is ADME, cell-based, Hepatocyte.
Series [21] is described as follows: Drug metabolism in human hepatocytes assessed as M19 formation by mass spectrometric analysis. Format: ADME, cell-based, Hepatocyte.
The nature of series [22]: Drug metabolism in human hepatocytes assessed as M24 formation by mass spectrometric analysis. The format is ADME, cell-based, Hepatocyte.
A short description of series [23]: Drug metabolism in human hepatocytes assessed as M26 formation by mass spectrometric analysis. Format: ADME, cell-based, Hepatocyte.
Series [24] is described as follows: Bioavailability in sc dosed CD Sprague-Dawley rat by LC-MS/MS analysis. Format: ADME, organism-based. Conditions: in vivo. In short, it runs like this: as §2
Series [25] in a line: Permeability in MDCK cells. The settings on record: dog, read-out: permeability. The format is ADME, cell-based, Canis lupus familiaris. In short, it runs like this: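 Permeability measured across MDCK cell monolayers, reported in nm/s; n=3.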
A short description of series [26]: Drug level in CD Sprague-Dawley rat brain at 300 mg/kg, po measured after 30 mins by LC-MS/MS analysis. Format: ADME, organism-based. Conditions: read-out: Drug uptake. In short, it runs like this:
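Rats given a single 300 mg/kg oral dose; brain and blood sampled 30 min later. Reported as brain concentration (ng/g) and brain:blood ratio.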

Series [27] is described as follows: Drug uptake in arterial blood of ovalbumin-sensitized guinea pig model of histamine-induced allergic rhinitis at 1 mg/ml administered intranasally pretreated for 4 hrs followed by histamine challenge after 30 mins post atropine monohydrate hemisulfate addition. Format: ADME, tissue-based, Cavia porcellus. Conditions: in vivo, inhaled_or_intranasal, 0.5 h. In short, it runs like this: (§4)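 Arterial blood taken from guinea pigs immediately after nasal congestion was assessed, 4 or 25 h after an intranasal dose of 1 mg/mL solution (25 µL/nostril).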

Series [28] in a line: Drug uptake in arterial blood of ovalbumin-sensitized guinea pig model of histamine-induced allergic rhinitis at 1 mg/ml administered intranasally pretreated for 24 hrs followed by histamine challenge after 30 mins post atropine monohydrate hemisulfate addition. Format: ADME, tissue-based, Cavia porcellus. The settings on record: in vivo, inhaled_or_intranasal, 0.5 h. In short, it runs like this:
as §4

Series [29] in a line: Drug level in blood of ovalbumin-sensitized guinea pig model of histamine-induced allergic rhinitis. Format: ADME, tissue-based, Cavia porcellus. Conditions: read-out: Drug uptake. In short, it runs like this:
as §4

A short description of the next series: in vivo. The settings on record: CD Sprague-Dawley, rat, brain and blood, po, 300 mg/kg.
Series [30] can be described thus: AUC (0 to last) in CD Sprague-Dawley rat at 3 mg/kg, po by LC-MS/MS analysis.
Series [31] in a line: Drug excretion in Beagle dog urine at 1 mg/kg, iv administered via bolus dose by LC-MS/MS analysis.

Consider `CCCCc1cc(OC2CCN(CCCNS(=O)(=O)CC)CC2)c2ncccc2c1`, for which the pKa in [1] stood at 8.5.

Turning to `CCCCc1cc(OC2CCN(CCCS(=O)(=O)C(C)(C)C)CC2)c2ncccc2c1`, the pKa in series [1] worked out at 8. Also, the concentration at 5 min in series [2] was 133 ng/g. Moreover, in [3], the Kp at 5 min worked out at 0.77.

Turning to `CCCCc1cc(OC2CCN(CCS(=O)(=O)CC)CC2)c2ncccc2c1`, the pKa in series [1] stood at 6.5.

In the case of `CCCCc1cc(OC2CCN(CCCCNS(=O)(=O)CC)CC2)c2ncccc2c1.Cl.Cl`, in [2], the concentration at 5 min turned out to be 26 ng/g. For the same molecule, in series [3], the concentration ratio (Kp) at 5 min was 0.1. The clearance in [4] is 38 mL/min/kg; in series [9] it was 20 mL/min/kg. Further, the Vd was determined as 4.2 L/kg in series [5] and 4.5 L/kg in series [10]. For the same molecule, the half-life in series [6] was 1.8 h; in series [11], 3.8 h. In addition, the bioavailability was 4 to 9% in [7], 45% in series [8], 5% in [12] and 45% in series [24]. In addition, the CL in the series on Rattus norvegicus stood at 45%; with Canis familiaris, 65%. Also, the dose excreted in series [13] is under 0.1%; in series [31], under 1%. Moreover, the Drug metabolism was 2.9 mL/min/g in the series on Liver [14]; 1.4 mL/min/g in the series with Liver [15]; 3.6 mL/min/g in the series with Liver [16]; 3.7 mL/min/g in the series with Liver [17]; “Metabolite_Detected” in [19]; “Metabolite_Detected” in series [20]. For the same molecule, the Drug metabolism result in series [21], in [22] and in series [23] was “Metabolite_Detected” each time. In addition, the Fa in series [18] lay in the range of 13 to 16%. Moreover, in [25], the Papp came to 5.2 ×10⁻⁶ cm/s. Besides, in series [26], the concentration at 0.5 h came to 14500 ng/g. Moreover, the Drug uptake entry in series [27] and in series [28] was “Active” throughout. The concentration in series [29] was 7 nM. For the same molecule, the Kp at 0.5 h in “in vivo” is 11. Besides, the AUC(0-t) in series [30] was 62 ng·h/mL.

As to `CCCCc1cc(OC2CCN(CCCS(=O)(=O)CC)CC2)c2ncccc2c1.Cl.Cl`, the pKa in series [1] came to 7.9. For the same molecule, the concentration at 5 min in [2] was determined as 62 ng/g. In addition, the Kp at 5 min in series [3] came out at 0.09. In addition, in series [30], the AUC(0-t) was 568 ng·h/mL.
